Measurements from different studies.
Lines come from different studies, so protocols differ.
Target: Phosphorylase b kinase gamma catalytic chain, skeletal muscle/heart isoform (PHKG1, Homo sapiens, UniProt Q16816)

| SMILES | test | setting | remaining binding |
| --- | --- | --- | --- |
| C[C@@H](c1ccc(-n2cnc3c(N)ncnc32)cc1)N1CCc2nn(C)c(Cc3ccccc3)c2C1=O | binding, competition with immobilised ligand | 0.1 µM | 90% |
| F[C@@H]1CCN(c2nccc(-c3cnn4ncccc34)n2)C1 | binding | 1 µM | 100% |
| COc1cnc(Nc2cccc(S(N)(=O)=O)c2)nc1N1CCN(c2ccccc2)CC1 | binding, competition with immobilised ligand | 1 µM | 97% |
| CN(C)c1nccc(-c2cnc3ncccn23)n1 | binding | 1 µM | 100% |
| Cc1cnc(Nc2ccc(C(=O)N3CCC(N4CCCC4)CC3)cc2)nc1-c1cc2ccccc2s1 | binding, competition with immobilised ligand | 1 µM | 54% |
| O=C(Nc1c[nH]nc1C(=O)NC1CCNCC1)c1cc(F)cc(F)c1 | binding, competition with immobilised ligand | 1 µM | 93% |
| Cc1nc(N2CC[C@@H](O)C2)ncc1-c1cc(C(F)(F)F)cc2[nH]ncc12 | cell-free assay, competition with immobilised ligand | 1 µM | 81% |
| CCN1CCN(Cc2ccc(C(=O)Nc3ccc(C)c(Oc4ccc5c(c4)CC(=O)N5)c3)cc2C(F)(F)F)CC1 | binding, competition with immobilised ligand | 1 µM | 100% |
| C=CC(=O)N1CCC(C(=O)NCC(=O)N2CCN(c3nc(-c4cnc(N)nc4C(F)F)nc(N4CCOCC4)n3)CC2)CC1 | binding, competition with immobilised ligand | 1 µM | 100% |
| O=C(NCCCN1CCOCC1)c1ccc(Nc2ncc(Cl)c(-c3ccc(Cl)s3)n2)cc1 | binding, competition with immobilised ligand | 1 µM | 56% |
| CC(=O)c1c(NS(C)(=O)=O)c2cc(-c3ccc(Cl)cc3)c(-c3ccc(Cl)cc3Cl)nc2n(C)c1=O | cell-free assay, competition with immobilised ligand | 1 µM | 94% |
| c1cncc(-c2cccc(Nc3nccc(NC4CCCCC4)n3)c2)c1 | binding, competition with immobilised ligand | 10 µM | 75% |
| C[C@@H]1CCN(c2nccc(-c3cnn4ncccc34)n2)C1 | binding | 1 µM | 100% |
| Cc1c(NC(=O)c2cc(C(N)=O)nc3cc(F)ccc23)c(C(F)(F)F)nn1Cc1ccc(C(C)(C)C)cc1 | cell-free assay, competition with immobilised ligand | 1 µM | 100% |
| CC1CCCN1c1nccc(-c2cnn3ncccc23)n1 (stereo not shown) | binding | 1 µM | 100% |
| CNC(=O)[C@@H]1CC[C@@H](n2c(-c3ccc4cnccc4c3)nc3ccc(C(=O)NCc4cccc(C(N)=O)c4)cc32)C1 | binding, competition with immobilised ligand | 1 µM | 100% |
| N#CC1(c2ccccn2)CCN(Cc2cc(C(=O)N3CCCC3)c(=O)n3ccccc23)CC1 | cell-free assay, competition with immobilised ligand | 1 µM | 100% |
| O=C(c1ccc(Nc2ncc(Cl)c(-c3cc4ccccc4s3)n2)cc1)N1CCC(N2CCCC2)CC1 | binding, competition with immobilised ligand | 1 µM | 54% |
| CN(CCCC(F)(F)F)c1nccc(-c2cnn3ncccc23)n1 | binding | 1 µM | 100% |
| O=C(N[C@H]1CCCCC/C=C\C2C[C@@]2(C(=O)O)NC(=O)[C@@H]2C[C@@H](Oc3ccncc3)CN2C1=O)OC1CCCC1 (stereo partly shown) | binding, competition with immobilised ligand | 1 µM | 88% |
| Cc1cnn2ncc(-c3ccnc(N(C)C)n3)c2c1 | binding | 1 µM | 85% |
| O=C(NCc1ncc(C(F)(F)F)cc1Cl)c1ccc2c(c1)C1(CCS(=O)(=O)CC1)[C@@H](C1CC1)N2S(=O)(=O)c1ccc(F)cc1 | cell-free assay, competition with immobilised ligand | 1 µM | 100% |
